Results taken from ChEMBL document CHEMBL3091329, “Discovery of tetrahydroisoquinoline-based CXCR4 antagonists” (ACS Med Chem Lett, 2013).

Assays:
[1] = target: T1, C-X-C chemokine receptor type 5 (Homo sapiens) (UniProt P32302); experiment: Inhibition of CXCR5 (unknown origin) at 10 uM relative to control
T1 sequence (whole entry): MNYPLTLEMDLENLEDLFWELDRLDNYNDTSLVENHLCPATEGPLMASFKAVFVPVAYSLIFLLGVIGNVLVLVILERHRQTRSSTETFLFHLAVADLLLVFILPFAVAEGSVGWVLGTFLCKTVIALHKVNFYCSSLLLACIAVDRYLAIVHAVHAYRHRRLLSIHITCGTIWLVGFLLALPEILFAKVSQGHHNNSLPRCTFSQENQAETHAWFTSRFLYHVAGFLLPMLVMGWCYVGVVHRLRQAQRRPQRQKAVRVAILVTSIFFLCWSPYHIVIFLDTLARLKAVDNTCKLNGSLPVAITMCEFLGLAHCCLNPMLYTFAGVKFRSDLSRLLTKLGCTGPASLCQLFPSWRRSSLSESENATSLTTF

[2] = target: T2, C-C chemokine receptor type 7 (Homo sapiens) (UniProt P32248); experiment: Inhibition of CCR7 (unknown origin) at 10 uM relative to control
T2 sequence (whole entry): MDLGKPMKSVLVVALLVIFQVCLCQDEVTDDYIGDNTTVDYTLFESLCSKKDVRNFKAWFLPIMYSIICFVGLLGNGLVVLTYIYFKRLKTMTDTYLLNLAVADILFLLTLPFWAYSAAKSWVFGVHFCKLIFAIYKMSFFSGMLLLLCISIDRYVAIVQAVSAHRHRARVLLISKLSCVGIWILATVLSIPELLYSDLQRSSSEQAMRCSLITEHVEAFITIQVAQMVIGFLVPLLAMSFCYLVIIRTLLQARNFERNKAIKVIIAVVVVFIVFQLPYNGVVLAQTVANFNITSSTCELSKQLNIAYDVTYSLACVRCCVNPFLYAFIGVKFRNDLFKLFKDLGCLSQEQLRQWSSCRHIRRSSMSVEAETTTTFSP

[3] = Cytotoxicity against human PBMC assessed as cell viability by MTS assay; assay type: cell-based; details: read-out: TC50 (the source's name)
[4] = Half life in mouse liver microsomes at 1 uM incubated for 3 mins prior to NADPH addition by LC-MS/MS analysis; assay type: ADME, Microsome
[5] = target: T3, C-C chemokine receptor type 9 (Homo sapiens) (UniProt P51686); experiment: Inhibition of CCR9 (unknown origin) at 10 uM relative to control
T3 sequence (whole entry): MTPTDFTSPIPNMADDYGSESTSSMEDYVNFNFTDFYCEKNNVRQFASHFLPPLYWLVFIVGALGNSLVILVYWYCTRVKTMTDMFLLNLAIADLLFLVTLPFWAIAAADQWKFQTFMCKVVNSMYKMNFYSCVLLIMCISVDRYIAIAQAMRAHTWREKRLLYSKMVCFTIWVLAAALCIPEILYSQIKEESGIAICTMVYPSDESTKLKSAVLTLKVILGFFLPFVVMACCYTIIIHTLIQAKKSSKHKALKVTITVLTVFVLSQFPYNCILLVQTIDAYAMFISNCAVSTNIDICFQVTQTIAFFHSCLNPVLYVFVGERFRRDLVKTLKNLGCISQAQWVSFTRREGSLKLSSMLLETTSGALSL

[6] = target: T4, C-C chemokine receptor type 1 (Homo sapiens) (UniProt P32246); experiment: Inhibition of CCR1 (unknown origin) at 10 uM relative to control
T4 sequence (whole entry): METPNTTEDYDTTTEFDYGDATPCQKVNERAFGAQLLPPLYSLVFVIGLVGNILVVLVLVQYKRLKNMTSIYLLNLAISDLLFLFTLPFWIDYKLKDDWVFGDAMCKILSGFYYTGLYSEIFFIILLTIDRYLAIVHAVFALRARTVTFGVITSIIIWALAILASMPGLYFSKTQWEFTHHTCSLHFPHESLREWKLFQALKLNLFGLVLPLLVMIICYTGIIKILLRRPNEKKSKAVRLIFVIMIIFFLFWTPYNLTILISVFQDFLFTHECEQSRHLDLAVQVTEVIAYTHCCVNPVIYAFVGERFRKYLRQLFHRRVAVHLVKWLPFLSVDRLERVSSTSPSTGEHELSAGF

[7] = target: T5, C-X-C chemokine receptor type 1 (Homo sapiens) (UniProt P25024); experiment: Inhibition of CXCR1 (unknown origin) at 10 uM relative to control
T5 sequence (whole entry): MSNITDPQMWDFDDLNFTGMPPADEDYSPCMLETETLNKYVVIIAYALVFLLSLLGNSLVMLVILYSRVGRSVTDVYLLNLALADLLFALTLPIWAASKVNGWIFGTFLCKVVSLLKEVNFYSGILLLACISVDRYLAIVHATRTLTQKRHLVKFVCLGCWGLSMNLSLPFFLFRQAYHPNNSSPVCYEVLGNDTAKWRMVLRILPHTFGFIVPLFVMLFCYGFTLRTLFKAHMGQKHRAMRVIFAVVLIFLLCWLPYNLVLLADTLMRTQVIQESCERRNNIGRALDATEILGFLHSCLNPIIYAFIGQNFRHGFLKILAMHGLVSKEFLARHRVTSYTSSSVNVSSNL

Liver microsome [8] = experiment: Intrinsic clearance in human liver microsomes at 1 uM incubated for 3 mins prior to NADPH addition by LC-MS/MS analysis; assay type: ADME; details: 0.05 h
[9] = target: C-C chemokine receptor type 8 (Homo sapiens) (UniProt P51685); experiment: Inhibition of CCR8 (unknown origin) at 10 uM relative to control
Sequence of C-C chemokine receptor type 8 (Homo sapiens) (P51685 whole entry): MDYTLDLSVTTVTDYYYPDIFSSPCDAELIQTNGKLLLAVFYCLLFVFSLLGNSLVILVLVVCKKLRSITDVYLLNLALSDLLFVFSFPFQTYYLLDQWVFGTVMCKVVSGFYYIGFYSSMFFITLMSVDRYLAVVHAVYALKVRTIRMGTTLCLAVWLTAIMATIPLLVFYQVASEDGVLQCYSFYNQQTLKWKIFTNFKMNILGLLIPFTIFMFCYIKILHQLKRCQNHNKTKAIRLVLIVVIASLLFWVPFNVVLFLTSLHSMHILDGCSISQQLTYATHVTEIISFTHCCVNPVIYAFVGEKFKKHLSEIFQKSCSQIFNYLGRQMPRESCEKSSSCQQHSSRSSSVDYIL

Liver microsome [10] = experiment: Intrinsic clearance in rat liver microsomes at 1 uM incubated for 3 mins prior to NADPH addition by LC-MS/MS analysis; assay type: ADME; details: 0.05 h
[11] = Cytotoxicity against human MAGI-CCR5 cells assessed as cell viability after 2 to 6 days by MTS assay; details: MAGI-CCR5 cells
[12] = AUC (0 to infinity) in jugular pre-cannulated Harlan Sprague-Dawley rat at 2 mg/kg, iv; assay type: ADME, organism-based; set-up: time infinity, dose 2 mg/kg, route intravenous; details: plasma
[13] = Elimination half life in jugular pre-cannulated CRL Sprague-Dawley rat at 10 mg/kg, po; assay type: ADME, organism-based; set-up: dose 10 mg/kg, route oral; details: in vivo, read-out: beta t1/2 (converted)
[14] = target: C-X-C chemokine receptor type 6 (Homo sapiens) (UniProt O00574); experiment: Inhibition of CXCR6 (unknown origin) at 10 uM relative to control
Sequence of C-X-C chemokine receptor type 6 (Homo sapiens) (O00574 whole entry, looked up): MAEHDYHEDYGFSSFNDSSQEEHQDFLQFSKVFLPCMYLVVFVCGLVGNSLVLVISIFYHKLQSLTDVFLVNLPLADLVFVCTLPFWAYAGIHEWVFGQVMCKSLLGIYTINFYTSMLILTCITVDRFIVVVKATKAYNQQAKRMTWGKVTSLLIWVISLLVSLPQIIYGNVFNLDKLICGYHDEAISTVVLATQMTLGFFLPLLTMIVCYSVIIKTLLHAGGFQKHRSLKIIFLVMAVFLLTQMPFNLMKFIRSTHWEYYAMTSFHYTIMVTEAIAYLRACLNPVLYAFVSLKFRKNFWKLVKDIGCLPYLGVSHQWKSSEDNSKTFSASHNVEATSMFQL

Plasma = experiment: Plasma concentration in Harlan C57BL/6 mouse at 5 to 20 mg/kg, sc after 6 to 8 hrs by LC/MS/MS analysis; assay type: ADME, organism-based; set-up: route subcutaneous; details: in vivo
Procedure, shortened: (§1)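 Harlan mice were given a single subcutaneous dose at 5, 10 or 20 mg/kg. Blood was sampled at multiple time points over about 8 h, and each sample was used for both total circulating WBC count and plasma drug level. Counts and concentrations were plotted against time for each dose.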

[15] = Plasma concentration in Harlan C57BL/6 mouse at 5 mg/kg, sc after 1 hr by LC/MS/MS analysis; assay type: ADME, organism-based; set-up: dose 5 mg/kg, route subcutaneous; procedure, shortened: as §1

NCCCCN(C[C@H]1Cc2ccccc2CN1)[C@H]1CCCc2cccnc21
inhibition [1]: < 10%
inhibition [2]: < 10%
CC50 [3]: 47 µM
half-life at 1 µM [4]: 0.367 h
inhibition [5]: < 10%
inhibition [6]: < 10%
inhibition [7]: < 10%
CLH (Liver microsome [8]): < 20 µL/min/mg
inhibition [9]: < 10%
CLH (Liver microsome [10]): 35 µL/min/mg
CC50 [11]: > 10 µM
AUC(0-inf) [12]: 108 ng·h/mL
half-life [13]: 6 h
inhibition [14]: < 10%
Cp (Plasma): 87 ng/mL
concentration at 1 h [15]: 725 ng/mL
